Experimental findings from ChEMBL document CHEMBL6115035 (J Med Chem, 2025) are described below.

SMILES strings stand for the structures. Active and inactive are the calls of the source. The rule behind the calls is not given here.

The target in one test is CDK7/Cyclin H/MNAT1 (Homo sapiens, UniProt P50613). Briefly: Inhibition of CDK7/cyclin H/MAT1 (unknown origin) by ADP-Glo kinase assay. It counts as protein-complex assay.
In a further test the target is CDK9/cyclin T1 (Homo sapiens, UniProt P50750). Put plainly: Inhibition of CDK9/Cyclin T1 (unknown origin) by ADP-Glo kinase assay. It counts as protein-complex assay. For orientation: ADP-Glo turns the ADP formed in a reaction into a luminescent signal.
For the next test, the target named is CDK9/Cyclin K (Homo sapiens, UniProt P50750). Briefly: Inhibition of CDK9/Cyclin K (unknown origin) by ADP-Glo kinase assay. It counts as protein-complex assay.
Chain of CDK9/Cyclin K (P50750 whole entry): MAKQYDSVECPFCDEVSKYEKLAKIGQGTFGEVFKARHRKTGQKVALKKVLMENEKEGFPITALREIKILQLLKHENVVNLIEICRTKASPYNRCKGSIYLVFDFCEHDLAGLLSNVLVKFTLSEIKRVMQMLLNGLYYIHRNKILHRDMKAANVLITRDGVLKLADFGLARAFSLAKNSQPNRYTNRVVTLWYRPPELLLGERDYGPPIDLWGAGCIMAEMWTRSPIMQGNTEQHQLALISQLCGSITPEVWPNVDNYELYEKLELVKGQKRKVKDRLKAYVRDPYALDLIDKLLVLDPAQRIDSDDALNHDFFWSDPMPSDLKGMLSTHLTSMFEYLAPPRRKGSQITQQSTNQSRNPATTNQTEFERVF
Chain of CDK9/Cyclin K (O75909 whole entry, further chain): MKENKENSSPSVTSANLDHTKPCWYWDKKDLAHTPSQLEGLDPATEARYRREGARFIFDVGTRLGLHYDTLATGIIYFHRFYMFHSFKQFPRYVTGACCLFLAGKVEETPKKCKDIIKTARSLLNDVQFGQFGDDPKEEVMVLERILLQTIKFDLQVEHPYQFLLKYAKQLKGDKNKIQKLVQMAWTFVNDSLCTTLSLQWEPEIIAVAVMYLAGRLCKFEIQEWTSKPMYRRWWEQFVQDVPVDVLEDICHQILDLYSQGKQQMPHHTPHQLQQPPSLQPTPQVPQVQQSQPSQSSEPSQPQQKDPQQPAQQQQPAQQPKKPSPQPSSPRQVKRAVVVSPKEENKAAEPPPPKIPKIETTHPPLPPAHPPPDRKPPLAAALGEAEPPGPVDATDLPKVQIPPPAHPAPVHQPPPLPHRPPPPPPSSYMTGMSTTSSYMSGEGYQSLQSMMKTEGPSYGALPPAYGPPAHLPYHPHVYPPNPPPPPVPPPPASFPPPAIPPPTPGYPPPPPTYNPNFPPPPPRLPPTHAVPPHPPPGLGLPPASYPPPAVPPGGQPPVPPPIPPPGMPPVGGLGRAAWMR
The target of test [1] is T1, Cyclin-dependent kinase 5/CDK5 activator 1 (Homo sapiens, UniProt Q00535). Put plainly: Inhibition of CDK5/p25NCK (unknown origin) by ADP-Glo kinase assay. It counts as protein-complex assay.
T1 sequence (Q00535 whole entry): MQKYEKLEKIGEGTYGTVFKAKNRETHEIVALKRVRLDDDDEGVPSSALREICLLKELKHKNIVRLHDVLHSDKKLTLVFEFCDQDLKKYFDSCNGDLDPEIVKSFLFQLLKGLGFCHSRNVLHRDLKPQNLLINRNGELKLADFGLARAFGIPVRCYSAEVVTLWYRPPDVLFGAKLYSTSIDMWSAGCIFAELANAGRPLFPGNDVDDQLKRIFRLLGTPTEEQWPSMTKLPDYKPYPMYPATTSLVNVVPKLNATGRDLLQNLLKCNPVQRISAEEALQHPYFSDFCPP
T1 sequence (Q15078 whole entry, further chain): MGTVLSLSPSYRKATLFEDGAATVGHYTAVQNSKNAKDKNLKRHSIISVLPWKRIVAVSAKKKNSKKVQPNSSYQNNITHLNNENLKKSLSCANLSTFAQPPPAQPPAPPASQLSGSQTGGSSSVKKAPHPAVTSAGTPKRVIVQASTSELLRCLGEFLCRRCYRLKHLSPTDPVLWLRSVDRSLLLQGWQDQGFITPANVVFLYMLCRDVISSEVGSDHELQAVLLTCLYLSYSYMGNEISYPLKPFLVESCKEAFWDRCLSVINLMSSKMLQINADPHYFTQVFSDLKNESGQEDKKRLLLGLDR
Test [2] has as its target T1, Cyclin-dependent kinase 5/CDK5 activator 1. Put plainly: Inhibition of CDK5/p35NCK (unknown origin) by ADP-Glo kinase assay. It counts as protein-complex assay.
Test [3] addresses Cyclin-dependent kinase 4/cyclin D1 (Homo sapiens, UniProt P11802). Briefly: Inhibition of CDK4/Cyclin D1 (unknown origin) by ADP-Glo kinase assay. It counts as protein-complex assay.
The next test addresses CDK6/cyclin D1 (Homo sapiens, UniProt Q00534). Put plainly: Inhibition of CDK6/cyclin D1 (unknown origin) by ADP-Glo kinase assay. It counts as protein-complex assay.
For the next test, the target named is CDK1/Cyclin A (Homo sapiens, UniProt P06493). Put plainly: Inhibition of CDK1/Cyclin A2 (unknown origin) by ADP-Glo kinase assay. It counts as protein-complex assay. The method in brief:
(§1)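 Kinase inhibition was measured by ADP-Glo assay. IC50 values are means of three independent experiments.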

The next test has as its target CDK1/Cyclin E (Homo sapiens, UniProt P06493). Briefly: Inhibition of CDK1/Cyclin E1 (unknown origin) by ADP-Glo kinase assay. It counts as protein-complex assay. Put shortly: as §1
Test [4] concerns the target Cyclin-Y/Cyclin-dependent kinase 16 (Homo sapiens, UniProt Q00536). Briefly: Inhibition of CDK16/cyclin Y (unknown origin) by ADP-Glo kinase assay. It counts as protein-complex assay.
Test [5] concerns the target Cyclin-C/Cyclin-dependent kinase 19 (Homo sapiens, UniProt Q9BWU1). Put plainly: Inhibition of CDK19/Cyclin C (unknown origin) by ADP-Glo kinase assay. It counts as protein-complex assay.
The next test concerns the target CDK8/Cyclin C (Homo sapiens, UniProt P49336). Put plainly: Inhibition of CDK8/Cyclin C (unknown origin) by ADP-Glo kinase assay. It counts as protein-complex assay.
Test [6] deals with VCaP. Briefly: Downregulation of RAD51 expression in human VCaP cells at 10 to 300 nM pretreated for 2 hrs followed by compound washout measured after 12 hrs by Western blot analysis. It counts as functional, cell-based. Conditions: dose 10-300 nM.
Test [7] relates to VCaP. Briefly: Upregulation of c-PARP expression in human VCaP cells at 10 to 300 nM pretreated for 2 hrs followed by compound washout measured after 12 hrs by Western blot analysis. It counts as functional, cell-based. The settings on record: dose 10-300 nM. Put shortly:
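VCaP cells were grown in DMEM GlutaMAX with 10% FBS and P/S. After treatment they were washed with cold PBS and lysed in RIPA with protease inhibitors. Equal protein was run on 4–12% Bis-Tris SDS-PAGE, transferred to nitrocellulose, and probed for cleaved PARP with α-tubulin as loading control. Detection used HRP secondary antibodies.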
Background: A western blot detects proteins with antibodies after separation by electrophoresis.

Test [8] has as its system VCaP. Put plainly: Antiproliferative activity against human VCaP cells measured after 5 days by Cell Titer-Glo assay. Conditions: 120 h. It counts as functional, cell-based. Put shortly:
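Cells were seeded and incubated overnight at 37 °C, 5% CO2. Serial compound dilutions were then added. Viability was read by CellTiter-Glo luminescence after 5 days, and IC50 was obtained by curve fitting.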
Background: ATP-based viability assays read luminescence as a measure of living cells.

Test [9] deals with VCaP. Briefly: Antiproliferative activity against human VCaP cells assessed as irreversible cell growth inhibition pretreated for 6 hrs followed by compound washout and subsequent addition of compound-free medium measured after 5 days by Cell Titer-Glo assay. It counts as functional, cell-based. The method in brief: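 VCaP cells (DMEM GlutaMAX, 10% FBS) were exposed to compound for 6 h. The compound was then removed and cells were grown in compound-free medium for 5 days before the viability read-out.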

Test [10] deals with Cyclin-dependent kinase 12 (Homo sapiens) (UniProt Q9NYV4). Briefly: Binding affinity to CDK12 in human VCaP cells incubated for 4 hrs by streptavidin-biotin pull down assay. It counts as cell-based. The method in brief: (§2)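 VCaP cells were treated with a biotinylated probe for 4 h and lysed in RIPA buffer. Lysate was incubated with streptavidin beads overnight at 4 °C. Beads were washed three times with PBST (0.1% Tween) and eluted in 2X SDS loading buffer. Proteins were separated by SDS-PAGE.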

For test [11], the target named is Cyclin-dependent kinase 13 (Homo sapiens) (UniProt Q14004). Briefly: Binding affinity to CDK13 in human VCaP cells incubated for 4 hrs by streptavidin-biotin pull down assay. It counts as cell-based. Put shortly: as §2
Chain of Cyclin-dependent kinase 13 (Homo sapiens) (Q14004 whole entry, looked up): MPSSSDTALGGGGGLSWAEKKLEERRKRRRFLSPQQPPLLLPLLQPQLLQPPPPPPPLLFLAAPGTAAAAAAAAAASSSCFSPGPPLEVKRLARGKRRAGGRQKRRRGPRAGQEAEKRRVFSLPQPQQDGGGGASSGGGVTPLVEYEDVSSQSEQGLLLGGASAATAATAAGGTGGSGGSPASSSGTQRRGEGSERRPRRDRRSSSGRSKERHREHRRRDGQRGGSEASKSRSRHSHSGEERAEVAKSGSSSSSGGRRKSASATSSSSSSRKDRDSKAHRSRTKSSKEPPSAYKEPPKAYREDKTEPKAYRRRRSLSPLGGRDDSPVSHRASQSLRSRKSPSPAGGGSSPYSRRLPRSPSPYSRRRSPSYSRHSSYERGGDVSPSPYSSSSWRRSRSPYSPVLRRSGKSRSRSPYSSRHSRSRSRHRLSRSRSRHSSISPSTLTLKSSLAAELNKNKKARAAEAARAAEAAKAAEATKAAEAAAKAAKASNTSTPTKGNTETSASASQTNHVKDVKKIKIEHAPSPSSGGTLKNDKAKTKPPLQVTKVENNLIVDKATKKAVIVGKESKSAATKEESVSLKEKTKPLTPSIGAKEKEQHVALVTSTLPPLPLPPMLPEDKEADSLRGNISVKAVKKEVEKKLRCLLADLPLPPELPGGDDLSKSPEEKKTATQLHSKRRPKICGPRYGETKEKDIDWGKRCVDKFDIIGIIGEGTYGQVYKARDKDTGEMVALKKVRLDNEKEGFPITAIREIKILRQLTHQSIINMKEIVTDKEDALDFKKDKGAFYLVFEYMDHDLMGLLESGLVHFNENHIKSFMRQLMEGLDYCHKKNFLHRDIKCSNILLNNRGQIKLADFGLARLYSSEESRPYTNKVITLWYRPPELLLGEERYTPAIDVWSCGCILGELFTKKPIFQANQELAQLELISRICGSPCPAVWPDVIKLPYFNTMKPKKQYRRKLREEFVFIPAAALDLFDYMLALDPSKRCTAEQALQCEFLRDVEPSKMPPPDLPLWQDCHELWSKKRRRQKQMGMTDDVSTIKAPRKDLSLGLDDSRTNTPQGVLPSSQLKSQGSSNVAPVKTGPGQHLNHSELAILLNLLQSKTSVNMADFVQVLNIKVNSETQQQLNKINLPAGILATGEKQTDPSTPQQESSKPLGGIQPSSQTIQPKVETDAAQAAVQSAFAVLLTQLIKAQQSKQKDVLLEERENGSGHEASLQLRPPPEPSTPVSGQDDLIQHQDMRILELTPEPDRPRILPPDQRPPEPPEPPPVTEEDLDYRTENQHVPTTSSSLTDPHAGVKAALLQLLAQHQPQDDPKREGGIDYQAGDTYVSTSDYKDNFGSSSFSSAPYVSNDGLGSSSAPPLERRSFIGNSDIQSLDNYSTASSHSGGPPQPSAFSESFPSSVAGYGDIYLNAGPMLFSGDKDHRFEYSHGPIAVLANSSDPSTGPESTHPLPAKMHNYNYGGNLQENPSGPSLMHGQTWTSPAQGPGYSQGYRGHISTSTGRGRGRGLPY
For test [12], the system named is VCaP. Briefly: Antitumor activity against human VCaP cells xenografted in mouse assessed as reduction in tumor growth at 0.5 to 1.5 mg/kg, ip treated for 27 days. It counts as functional, organism-based. Conditions: dose 0.5-1.5 mg/kg, time 27.0 day. Put shortly:
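VCaP CRPC cells (5×10^6) were injected […] NSG or CB17SCID mice. Dosing began at tumours of ~200–400 mm3: 0.5 or 1.5 mg/kg i.p. for 27 days. Vehicle was 20% PEG400, 6% Cremophor EL, 74% PBS. Tumours were collected at the end for Western blot.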

Chain of CDK6/cyclin D1 (P24385 whole entry): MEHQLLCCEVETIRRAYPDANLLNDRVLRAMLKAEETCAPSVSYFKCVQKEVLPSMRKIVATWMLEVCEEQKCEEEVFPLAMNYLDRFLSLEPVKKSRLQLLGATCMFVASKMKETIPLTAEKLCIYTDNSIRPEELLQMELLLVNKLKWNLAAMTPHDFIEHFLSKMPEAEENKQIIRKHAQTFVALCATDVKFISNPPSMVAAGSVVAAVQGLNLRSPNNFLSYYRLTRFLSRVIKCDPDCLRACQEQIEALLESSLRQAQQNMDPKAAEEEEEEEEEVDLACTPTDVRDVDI
Chain of CDK6/cyclin D1 (Q00534 whole entry): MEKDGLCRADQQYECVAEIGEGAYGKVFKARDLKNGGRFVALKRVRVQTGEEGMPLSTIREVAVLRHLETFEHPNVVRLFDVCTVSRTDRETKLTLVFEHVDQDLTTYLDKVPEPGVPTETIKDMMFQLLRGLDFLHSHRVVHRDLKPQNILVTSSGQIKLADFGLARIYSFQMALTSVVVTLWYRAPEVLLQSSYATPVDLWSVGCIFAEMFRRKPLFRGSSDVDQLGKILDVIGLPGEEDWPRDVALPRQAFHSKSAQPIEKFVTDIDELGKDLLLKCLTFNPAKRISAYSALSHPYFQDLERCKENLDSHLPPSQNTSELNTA
Chain of Cyclin-Y/Cyclin-dependent kinase 16 (Q00536 whole entry): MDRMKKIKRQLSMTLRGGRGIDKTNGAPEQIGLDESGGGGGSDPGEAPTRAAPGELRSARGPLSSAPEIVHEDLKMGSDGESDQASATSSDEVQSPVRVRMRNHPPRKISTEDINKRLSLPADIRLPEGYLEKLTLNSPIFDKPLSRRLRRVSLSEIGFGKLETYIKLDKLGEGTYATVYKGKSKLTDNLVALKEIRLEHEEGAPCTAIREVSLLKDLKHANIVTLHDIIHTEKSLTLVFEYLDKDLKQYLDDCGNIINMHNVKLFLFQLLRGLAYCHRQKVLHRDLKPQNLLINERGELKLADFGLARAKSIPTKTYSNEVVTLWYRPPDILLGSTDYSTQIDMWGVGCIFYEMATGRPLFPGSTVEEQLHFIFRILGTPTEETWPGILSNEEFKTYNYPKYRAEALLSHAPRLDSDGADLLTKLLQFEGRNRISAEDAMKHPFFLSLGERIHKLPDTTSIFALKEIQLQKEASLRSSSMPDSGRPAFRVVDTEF
Chain of Cyclin-Y/Cyclin-dependent kinase 16 (Q8ND76 whole entry, further chain): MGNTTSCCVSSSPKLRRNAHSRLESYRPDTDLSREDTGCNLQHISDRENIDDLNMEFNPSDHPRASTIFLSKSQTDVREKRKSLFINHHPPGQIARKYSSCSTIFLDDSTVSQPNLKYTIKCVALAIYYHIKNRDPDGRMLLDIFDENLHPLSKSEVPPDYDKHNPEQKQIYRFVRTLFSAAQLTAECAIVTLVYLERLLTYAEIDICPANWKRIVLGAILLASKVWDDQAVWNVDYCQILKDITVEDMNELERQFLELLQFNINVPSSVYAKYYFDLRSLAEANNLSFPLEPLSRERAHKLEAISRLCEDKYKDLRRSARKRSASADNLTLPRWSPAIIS
Chain of Cyclin-dependent kinase 4/cyclin D1 (P11802 whole entry): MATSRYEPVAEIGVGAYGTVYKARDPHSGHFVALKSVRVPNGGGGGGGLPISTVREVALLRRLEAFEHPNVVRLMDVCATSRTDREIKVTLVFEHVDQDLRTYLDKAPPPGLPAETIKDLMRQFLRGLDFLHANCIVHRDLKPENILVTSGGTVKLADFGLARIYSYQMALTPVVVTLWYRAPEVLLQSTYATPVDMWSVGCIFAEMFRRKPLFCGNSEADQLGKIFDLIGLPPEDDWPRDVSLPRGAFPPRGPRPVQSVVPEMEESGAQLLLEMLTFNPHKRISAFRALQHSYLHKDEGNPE
Chain of Cyclin-dependent kinase 4/cyclin D1 (P24385 whole entry, further chain): as the sequence (P24385 whole entry) above

Usually IC50 stands for the concentration that inhibits the measured activity by half. A higher IC50 goes with weaker potency. Regarding `Cn1cc(-c2ccc(N(C(=O)NCc3ccccc3)[C@H]3CC[C@H](Nc4ccc(C#N)cn4)CC3)cc2)ccc1=O`, the IC50 against CDK7/Cyclin H/MNAT1 turned out to be 679 nM; at CDK9/cyclin T1 it was 515 nM; against CDK9/Cyclin K, 716 nM; in test [1], 4.86 µM; in [2], 5.07 µM; in [3], 5.28 µM. Also, the IC50 at CDK6/cyclin D1 is 8.79 µM; on CDK1/Cyclin A it was greater than 10 µM; on CDK1/Cyclin E, greater than 10 µM; in test [4] it was greater than 10 µM; in test [5], greater than 10 µM; against CDK8/Cyclin C it was greater than 10 µM. Also, the outcome in the test on VCaP [6] and in the test on VCaP [7] was inactive.

Take `C=CC(=O)Nc1cc(N(C(=O)NCc2ccccc2)[C@H]2CC[C@H](Nc3ccc(C#N)cn3)CC2)ccc1N1CCN(C)[C@@H](C)C1`: in the test on VCaP [8], 4.3 nM corresponded to half-maximal inhibition (IC50).

Take `Cn1cc(-n2cnc3c(NCc4nc5cc(Cl)c(Cl)cc5[nH]4)nc(N4CCOCC4)nc32)cn1`: the inhibition entry in the test on VCaP [9] was “inactive”.

With `C=CC(=O)Nc1cc(N(C(=O)NCc2ccccc2)[C@H]2CC[C@H](Nc3ccc(C#N)cn3)CC2)ccc1N1CCC(N(C)C(=O)CCOCCOCCOCCOCCNC(=O)CCCC[C@@H]2SC[C@@H]3NC(=O)N[C@@H]32)CC1`, the result in [10] and in test [11] was Active.

`C=CC(=O)Nc1cc(N(C(=O)NCc2ccccc2)[C@H]2CC[C@H](Nc3ccc(C#N)cn3)CC2)ccc1N1C[C@H]2C[C@@H]1CN2C`: the IC50 in the test on VCaP [8] was 76.3 nM.

Regarding `Cn1ncc(Cl)c1-c1cc(C(=O)N[C@H](CN)Cc2ccc(F)c(F)c2)oc1Cl`, the outcome in the test with VCaP [12] was Active.
